Test results as given in ChEMBL document CHEMBL1138270, “Antimycobacterial activities of novel 1-(cyclopropyl/tert-butyl/4-fluorophenyl)-1,4-dihydro- 6-nitro-4-oxo-7-(substituted secondary amino)-1,8-naphthyridine-3-carboxylic acid” (J Med Chem, 2007).
In brackets after ≈: the same amount, converted by molar mass.

Tests used:
[1] = test system: Vero; experiment: Cytotoxicity against Vero cells after 72 hrs by MTT assay; format: cell-based; details: Chlorocebus sabaeus
Procedure, shortened: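 Vero cells were exposed to serially diluted compound up to 62.5 µg/mL for 72 h. Viability was read by cellular conversion of MTT to formazan (CellTiter 96 non-radioactive proliferation assay), and IC50 was derived.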

[2] = test system: Mycobacterium tuberculosis; experiment: Antimycobacterial activity against Mycobacterium tuberculosis H37Rv by agar dilution method; format: functional
Procedure, shortened: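 MIC was determined by agar dilution, in duplicate.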

[3] = test system: Mycolicibacterium smegmatis; experiment: Antimicrobial activity against Mycobacterium smegmatis by agar dilution method; format: functional
Procedure, shortened: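 Agar dilution against M. smegmatis ATCC 14468; MIC determined in duplicate.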

[4] = Inhibition of Mycobacterium smegmatis DNA gyrase supercoiling activity; design: species or system Mycolicibacterium smegmatis
Procedure, shortened: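 Gyrase purified from M. smegmatis was preincubated with compound in DMSO (5% DMSO in reaction). 400 ng relaxed pUC18 was added in 35 mM Tris-HCl pH 7.5, 5 mM MgCl2, 25 mM K-glutamate, 2 mM spermidine, 2 mM ATP, BSA, tRNA and 5% glycerol, 1 h at 37 °C. Samples were heat-inactivated, run on 1% agarose in TAE, and ethidium-stained; IC50 was derived.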

[5] = test system: Mus musculus; experiment: Phototoxicity in Swiss Albino mouse assessed as ear thickness at 140 mg/kg, po after 48 hrs of irradiation; format: organism-based; design: dose 140 mg/kg, route oral; details: in vivo
Procedure, shortened: (§1)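 Female Swiss albino mice (~2 months, 20-25 g) were fasted ≥18 h and given 140 mg/kg orally by gavage; controls received 0.5% Na-CMC vehicle at 10 mL/kg. UVA started right after dosing, 4 h (~18 J/cm2). Ear thickness was measured before dosing and at 4, ~24, 48, 72 and 96 h, reported as mean of left and right ears ± SEM.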

[6] = test system: Mus musculus; experiment: Phototoxicity in Swiss Albino mouse assessed as ear thickness at 140 mg/kg, po after 24 hrs of irradiation; format: organism-based; design: dose 140 mg/kg, route oral; details: in vivo; procedure, shortened: as §1
[7] = test system: Mus musculus; experiment: Phototoxicity in Swiss Albino mouse assessed as ear thickness at 140 mg/kg, po after 4 hrs of irradiation; format: organism-based; design: dose 140 mg/kg, route oral; details: in vivo; procedure, shortened: as §1
[8] = test system: Mus musculus; experiment: Phototoxicity in UV light irradiated Swiss Albino mouse assessed as ear thickness at 140 mg/kg, po; format: organism-based; design: dose 140 mg/kg, route oral; details: in vivo; procedure, shortened: as §1
[9] = test system: Mus musculus; experiment: Phototoxicity in Swiss Albino mouse assessed as ear thickness at 140 mg/kg, po after 72 hrs of irradiation; format: organism-based; design: dose 140 mg/kg, route oral; details: in vivo; procedure, shortened: as §1
[10] = test system: Mus musculus; experiment: Phototoxicity in UV light irradiated Swiss Albino mouse assessed ear erythema at 140 mg/kg, po; format: organism-based; design: dose 140 mg/kg, route oral; details: in vivo
[11] = test system: Mus musculus; experiment: Phototoxicity in Swiss Albino mouse assessed as ear erythema at 140 mg/kg, po after 4 hrs of irradiation; format: organism-based; design: dose 140 mg/kg, route oral; details: in vivo
[12] = test system: Mus musculus; experiment: Phototoxicity in Swiss Albino mouse assessed as ear erythema at 140 mg/kg, po after 72 hrs of irradiation; format: organism-based; design: dose 140 mg/kg, route oral; details: in vivo
[13] = test system: Mus musculus; experiment: Phototoxicity in Swiss Albino mouse assessed as ear erythema at 140 mg/kg, po after 96 hrs of irradiation; format: organism-based; design: dose 140 mg/kg, route oral; details: in vivo
[14] = test system: Mus musculus; experiment: Phototoxicity in Swiss Albino mouse assessed as ear thickness at 140 mg/kg, po after 96 hrs of irradiation; format: organism-based; design: dose 140 mg/kg, route oral; details: in vivo; procedure, shortened: as §1
[15] = test system: Mus musculus; experiment: Phototoxicity in Swiss Albino mouse assessed as ear erythema at 140 mg/kg, po after 24 hrs of irradiation; format: organism-based; design: dose 140 mg/kg, route oral; details: in vivo

| Structure (SMILES) | IC50 [1] [µM] | MIC [2] [µM] | MIC [3] [µM] | other results |
| --- | --- | --- | --- | --- |
| CCN(CC)C(=O)C1CCCN(c2nc3c(cc2[N+](=O)[O-])c(=O)c(C(=O)O)cn3-c2ccc(F)cc2)C1 (centres undefined) | > 122 | 3.05 (≈ 1.56 µg/mL) | 12.2 (≈ 6.25 µg/mL) | – |
| CC1(C)COCN1c1nc2c(cc1[N+](=O)[O-])c(=O)c(C(=O)O)cn2C1CC1 | 167 | 0.51 (≈ 0.191 µg/mL) | 4.17 (≈ 1.56 µg/mL) | – |
| CC(C)(C)n1cc(C(=O)O)c(=O)c2cc([N+](=O)[O-])c(N3CCC4(CC3)OCCO4)nc21 | 144 | 0.9 (≈ 0.389 µg/mL) | 3.61 (≈ 1.56 µg/mL) | IC50 [4]: 92.5 µM |
| CC1CN(c2nc3c(cc2[N+](=O)[O-])c(=O)c(C(=O)O)cn3C(C)(C)C)CC(C)O1 (centres undefined) | 159 | 7.74 (≈ 3.13 µg/mL) | 15.4 (≈ 6.25 µg/mL) | – |
| COc1ccc(CC2C3=C(CCCC3)CCN2c2nc3c(cc2[N+](=O)[O-])c(=O)c(C(=O)O)cn3C2CC2)cc1 (centres undefined) | 118 | 5.89 (≈ 3.13 µg/mL) | 1.47 (≈ 0.78 µg/mL) | Activity [5]: 0.38 mm; Activity [6]: 0.34 mm; Activity [7]: 0.34 mm; Activity [8]: 0.33 mm; Activity [9]: 0.36 mm; Activity [10]: Non-toxic; Activity [11]: Non-toxic; Activity [12]: Non-toxic; Activity [13]: Non-toxic; Activity [14]: 0.33 mm; Activity [15]: Non-toxic; IC50 [4]: 56.5 µM |
| CC(C)(C)n1cc(C(=O)O)c(=O)c2cc([N+](=O)[O-])c(N3CCC(n4c(=O)[nH]c5cc(Cl)ccc54)CC3)nc21 | 57.7 | 2.88 (≈ 1.56 µg/mL) | 11.5 (≈ 6.24 µg/mL) | – |
| CC(C)(C)n1cc(C(=O)O)c(=O)c2cc([N+](=O)[O-])c(N3CCn4cc(C(=O)O)nc4C3)nc21 | > 137 | 0.42 (≈ 0.192 µg/mL) | 6.86 (≈ 3.13 µg/mL) | – |
| CC(C)(C)n1cc(C(=O)O)c(=O)c2cc([N+](=O)[O-])c(N3CCC(O)(c4ccc(Cl)cc4)CC3)nc21 | 125 | 3.11 (≈ 1.56 µg/mL) | 24.9 (≈ 12.5 µg/mL) | – |
| O=C(O)c1cn(C2CC2)c2cc(N3CCNCC3)c(F)cc2c1=O [CIPROFLOXACIN] | – | – | – | IC50 [4]: 15.1 µM |
| O=C(O)c1cn(-c2ccc(F)cc2)c2nc(N3CCN(C(=O)C4COc5ccccc5O4)CC3)c([N+](=O)[O-])cc2c1=O (centres undefined) | > 54.3 | 10.9 (≈ 6.25 µg/mL) | 21.7 (≈ 12.5 µg/mL) | – |
| COc1ccc(CC2C3=C(CCCC3)CCN2c2nc3c(cc2[N+](=O)[O-])c(=O)c(C(=O)O)cn3-c2ccc(F)cc2)cc1 (centres undefined) | < 53.5 | 10.7 (≈ 6.25 µg/mL) | 85.5 (≈ 50 µg/mL) | – |
| O=C(O)c1cn(-c2ccc(F)cc2)c2nc(N3CCN(C(=O)c4ccco4)CC3)c([N+](=O)[O-])cc2c1=O | 123 | 3.07 (≈ 1.56 µg/mL) | 24.6 (≈ 12.5 µg/mL) | – |
| O=C(O)c1cn(C2CC2)c2nc(N3CCSCC3)c([N+](=O)[O-])cc2c1=O | 166 | 8.32 (≈ 3.13 µg/mL) | 33.2 (≈ 12.5 µg/mL) | – |
| O=C(O)c1cn(C2CC2)c2nc(N3CCC4(CC3)OCCO4)c([N+](=O)[O-])cc2c1=O | 150 | 7.52 (≈ 3.13 µg/mL) | 30 (≈ 12.5 µg/mL) | – |
| O=C(O)c1cn(-c2ccc(F)cc2)c2nc(N3CCC(n4c(=O)[nH]c5cc(Cl)ccc54)CC3)c([N+](=O)[O-])cc2c1=O | 53.9 | 2.69 (≈ 1.56 µg/mL) | 10.8 (≈ 6.25 µg/mL) | – |
| O=C(O)c1cn(-c2ccc(F)cc2)c2nc(N3CCN(Cc4ccc5c(c4)OCO5)CC3)c([N+](=O)[O-])cc2c1=O | 57.1 | 11.4 (≈ 6.25 µg/mL) | 45.7 (≈ 25 µg/mL) | – |
| CC(C)(C)NC(=O)C1c2ccccc2CCN1c1nc2c(cc1[N+](=O)[O-])c(=O)c(C(=O)O)cn2C(C)(C)C (centres undefined) | 120 | 2.99 (≈ 1.56 µg/mL) | 6 (≈ 3.13 µg/mL) | – |
| CC(C)(C)NC(=O)C1c2ccccc2CCN1c1nc2c(cc1[N+](=O)[O-])c(=O)c(C(=O)O)cn2-c1ccc(F)cc1 (centres undefined) | 112 | 2.79 (≈ 1.56 µg/mL) | 11.2 (≈ 6.25 µg/mL) | – |
| O=C(O)c1cn(C2CC2)c2nc(N3CCC(O)(c4ccc(Cl)cc4)CC3)c([N+](=O)[O-])cc2c1=O | 64.4 | 6.46 (≈ 3.13 µg/mL) | 25.8 (≈ 12.5 µg/mL) | – |
| O=C(O)c1cn(-c2ccc(F)cc2)c2nc(N3CCC4(CC3)OCCO4)c([N+](=O)[O-])cc2c1=O | 133 | 6.65 (≈ 3.13 µg/mL) | 26.6 (≈ 12.5 µg/mL) | – |
| COc1ccc(CC2C3=C(CCCC3)CCN2c2nc3c(cc2[N+](=O)[O-])c(=O)c(C(=O)O)cn3C(C)(C)C)cc1 (centres undefined) | > 114 | 5.73 (≈ 3.13 µg/mL) | 11.4 (≈ 6.25 µg/mL) | – |
